Data: PMC12679438 (RSC Advances, 2025)
Entries after “also recorded” stand apart in the source; their conditions may differ. Read-outs that look alike come from different tables or passages of the source.

Columns and labels:
[1] = tested on: A549; experiment: MTS cytotoxicity assay, 72 h, A549; type: cell-based, human; details: read-out: IC50 A549
Method in brief: (§1)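 Human lines were kept at 37 °C, 5% CO2 in recommended medium plus 10% FCS, penicillin–streptomycin, 2 mM glutamine, 1 mM bicarbonate, 1 mM pyruvate and 20 mM HEPES, and were mycoplasma-tested biweekly. Cells were exposed to test compound for 72 h on a robotic screening platform, then read by MTS. DMSO-treated cells were the negative control. IC50 came from dose–response curves, mean of ≥6 replicates.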

[2] = tested on: Jurkat; experiment: MTS cytotoxicity assay, 72 h, Jurkat; type: cell-based, human
Method in brief: as §1

[3] = biological target: Recombinant BTK (Homo sapiens, UniProt Q06187); experiment: In vitro biochemical kinase assay
Sequence of Recombinant BTK (Q06187 whole entry): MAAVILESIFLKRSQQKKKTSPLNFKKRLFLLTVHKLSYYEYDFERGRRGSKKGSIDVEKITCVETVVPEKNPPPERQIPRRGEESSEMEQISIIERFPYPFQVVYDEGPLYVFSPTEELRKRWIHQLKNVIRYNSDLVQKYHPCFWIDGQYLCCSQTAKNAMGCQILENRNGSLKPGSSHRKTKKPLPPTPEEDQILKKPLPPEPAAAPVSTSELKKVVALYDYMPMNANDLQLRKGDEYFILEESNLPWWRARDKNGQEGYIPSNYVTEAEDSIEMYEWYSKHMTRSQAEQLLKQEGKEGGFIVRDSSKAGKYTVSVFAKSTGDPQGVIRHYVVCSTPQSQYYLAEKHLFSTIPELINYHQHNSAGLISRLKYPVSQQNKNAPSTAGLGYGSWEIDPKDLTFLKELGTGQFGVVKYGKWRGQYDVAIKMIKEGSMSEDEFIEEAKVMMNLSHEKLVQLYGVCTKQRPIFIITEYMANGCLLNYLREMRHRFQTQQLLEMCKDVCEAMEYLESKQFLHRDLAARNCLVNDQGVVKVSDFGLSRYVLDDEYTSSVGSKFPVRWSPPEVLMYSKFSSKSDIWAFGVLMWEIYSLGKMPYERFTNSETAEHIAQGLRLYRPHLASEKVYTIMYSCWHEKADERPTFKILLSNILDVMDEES

[4] = tested on: CCRF-CEM; experiment: MTS cytotoxicity assay, 72 h, CCRF-CEM; type: cell-based, human
Method in brief: as §1

[5] = tested on: HCT116-p53; experiment: MTS cytotoxicity assay, 72 h, HCT116-p53; type: cell-based, human
Method in brief: as §1

[6] = tested on: K562; experiment: MTS cytotoxicity assay, 72 h, K562; type: cell-based, human; details: read-out: IC50 K562
Method in brief: as §1

[7] = tested on: RAMOS; experiment: MTS cytotoxicity assay, 72 h, RAMOS; type: cell-based, human
Method in brief: as §1

[8] = tested on: HCT116; experiment: MTS cytotoxicity assay, 72 h, HCT116; type: cell-based, human; details: read-out: IC50 HCT116
Method in brief: as §1

[9] = tested on: U2OS; experiment: MTS cytotoxicity assay, 72 h, U2OS; type: cell-based, human
Method in brief: as §1

[10] = tested on: BJ; experiment: MTS cytotoxicity assay, 72 h, BJ fibroblasts; type: cell-based, human
Method in brief: as §1

[11] = tested on: MRC-5; experiment: MTS cytotoxicity assay, 72 h, MRC-5 fibroblasts; type: cell-based, human; details: read-out: IC50 MRC-5
Method in brief: as §1

[12] = tested on: malignant T-cell lines; details: cited from earlier work
[13] = tested on: p-ERK1/2 (Thr202/Tyr204); experiment: Western blot of ERK1/2 phosphorylation in PHA-stimulated Jurkat cells; type: cell-based, human
Method in brief: (§2)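 Jurkat cells at 0.5 × 10^6 per mL were stimulated with PHA 5 µg per mL in RPMI/10% FCS for 15 min, then given test compound at 10, 2.25 or 0.62 µM for 24 h. Controls were 0.1% DMSO and unstimulated cells. RIPA lysates (30 µg) were run on 10% SDS-PAGE and probed for p-ITK/BTK (Tyr551/Tyr511), ITK, p-ERK1/2 (Thr202/Tyr204), ERK1/2 and GAPDH using fluorescent secondaries. Phospho/total ratios were normalised to GAPDH.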

[14] = biological target: T1, Recombinant ITK (Homo sapiens, UniProt Q08881); experiment: In vitro biochemical kinase assay
T1 sequence (Q08881 1-620): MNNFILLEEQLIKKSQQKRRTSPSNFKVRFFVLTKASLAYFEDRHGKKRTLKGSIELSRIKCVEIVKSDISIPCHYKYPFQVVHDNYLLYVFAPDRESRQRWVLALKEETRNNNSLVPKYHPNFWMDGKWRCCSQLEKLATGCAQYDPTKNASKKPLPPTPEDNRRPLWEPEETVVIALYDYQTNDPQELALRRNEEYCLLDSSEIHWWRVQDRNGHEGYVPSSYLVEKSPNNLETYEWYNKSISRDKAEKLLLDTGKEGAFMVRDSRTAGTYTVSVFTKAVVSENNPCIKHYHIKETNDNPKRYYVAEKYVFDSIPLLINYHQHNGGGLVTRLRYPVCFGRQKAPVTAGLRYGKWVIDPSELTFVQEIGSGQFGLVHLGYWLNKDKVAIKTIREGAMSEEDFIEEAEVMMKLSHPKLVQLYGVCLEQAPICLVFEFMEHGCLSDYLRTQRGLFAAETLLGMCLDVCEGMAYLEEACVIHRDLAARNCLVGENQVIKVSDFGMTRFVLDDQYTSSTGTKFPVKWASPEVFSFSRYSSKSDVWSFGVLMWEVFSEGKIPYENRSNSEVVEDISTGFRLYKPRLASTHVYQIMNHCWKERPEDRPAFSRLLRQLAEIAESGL

[15] = tested on: panel of human cell lines; experiment: MTS cytotoxicity assay, statements over groups of cell lines of the panel; type: cell-based; details: stated together in the text; for IC50 / cytotoxicity in fibroblast cells: non-cancerous fibroblasts (BJ, MRC-5)
Method in brief: as §1

[16] = as above; type: cell-based, human; details: human
Method in brief: as §1

[17] = tested on: p-ITK (Tyr551/Tyr511); experiment: Western blot of ITK phosphorylation in PHA-stimulated Jurkat cells; type: cell-based, human
Method in brief: as §2

[18] = ITK/BTK null, MTS, 72 h, mean of ≥6 replicates
[19] = Homo sapiens, Jurkat, read-out: IC50 Jurkat
[20] = Homo sapiens, CCRF-CEM, read-out: IC50 CCRF-CEM
[21] = Homo sapiens, read-out: IC50 HCT116-p53
[22] = Homo sapiens, Ramos, read-out: IC50 RAMOS
[23] = BJ and MRC-5 non-cancerous fibroblast cell lines
[24] = Homo sapiens, U2OS, read-out: IC50 U2OS
[25] = Homo sapiens, BJ, read-out: IC50 BJ

Compound | IC50 ([1]; Homo sapiens, A549, 72 h) | IC50 [2, 19] | IC50 [4, 20] | IC50 [5, 21] | IC50 ([6]; Homo sapiens, K562, 72 h) | IC50 [7, 22] | IC50 / cytotoxicity in fibroblast cells [15] | IC50 ([8]; Homo sapiens, HCT-116, 72 h) | IC50 [9, 24] | IC50 [10, 25] | IC50 ([11]; Homo sapiens, MRC5, 72 h) | also measured
1-(6-(3,5-difluorophenyl)-3-oxo-2,3-dihydropyridazin-4-yl)-N-(furan-2-ylmethyl)azetidine-3-carboxamide [Compound 22] |  |  |  |  |  |  |  |  |  |  |  | IC50 [1, 18]: > 50 µM; IC50 ([2]; read-out: IC50 Jurkat, ITK positive, MTS, mean of ≥6 replicates): 11.2 µM; BTK inhibition (in words) ([3]; ADP-Glo, 0–10 µM range): partial BTK inhibition; also recorded: partial activity against BTK; maximal inhibition of BTK ([3]; at 10 µM): ≤ 50%; IC50 ([3]; read-out: IC50 BTK activity, ADP-Glo, 0–10 µM range): > 10 µM; IC50 ([4]; read-out: IC50 CCRF-CEM, ITK positive, MTS, mean of ≥6 replicates): 18.5 µM; IC50 ([5]; read-out: IC50 HCT116-p53, ITK/BTK null, MTS, mean of ≥6 replicates): 41.2 µM; IC50 ([6]; BTK positive, MTS, 72 h, mean of ≥6 replicates): 21.4 µM; IC50 ([7]; read-out: IC50 RAMOS, BTK positive, MTS, mean of ≥6 replicates): 22.3 µM; IC50 [8, 18]: 40.3 µM; IC50 ([9]; read-out: IC50 U2OS, ITK/BTK null, MTS, mean of ≥6 replicates): 36.2 µM; IC50 ([10]; read-out: IC50 BJ, Non-cancer fibroblasts, MTS, mean of ≥6 replicates): > 50 µM; IC50 ([11]; Non-cancer fibroblasts, MTS, 72 h, mean of ≥6 replicates): > 50 µM
COc1cc(C)c(Sc2cnc(NC(=O)c3ccc(CNC(C)C(C)(C)C)cc3)s2)cc1C(=O)N1CCN(C(C)=O)CC1 (stereo not drawn) [BMS-509744] |  |  |  |  |  |  |  |  |  |  |  | effect in malignant T-cell lines [12]: induced pro-apoptotic signaling and G2/M cell cycle arrest
O=C(Nc1ccccc1)C1CN(c2cc(-c3cccc(F)c3)n[nH]c2=O)C1 [Compound 9, 1-(6-(3-fluorophenyl)-3-oxo-2,3-dihydropyridazin-4-yl)-N-phenylazetidine-3-carboxamide] | > 50 µM | 37.6 µM | 19.5 µM | > 50 µM | > 50 µM | 9.58 µM | inactive | > 50 µM | > 50 µM | > 50 µM | 43.2 µM | p-ERK1/2 (Thr202/Tyr204) level ([13]; PHA-stimulated Jurkat cells, 10 µM (highest concentration), 24 h): reduced phosphorylation; also recorded: significant decrease; p-ERK/ERK ratio (densitometry) ([13]; highest tested concentration, normalized to GAPDH): significant decrease; IC50 [14]: 0.87 µM; BTK inhibition (in words) ([3]; ADP-Glo, 0–10 µM range): no measurable BTK inhibition; also recorded: no BTK inhibitory effect was observed; also recorded: absence of BTK activity; IC50 / cytotoxicity in non-ITK/BTK (ITK-null) cancer lines ([15]; A549, HCT116, HCT116-p53, U2OS): inactive; IC50 at 72 h [16, 23]: > 50 µM; total ITK level ([17]; PHA-stimulated Jurkat cells, 10 µM, 24 h): modest reduction; p-ITK (Tyr551/Tyr511) level ([17]; PHA-stimulated Jurkat cells, 10, 2.25, 0.62 µM for 24 h): reduced phosphorylation; also recorded: concentration-dependent decrease; also recorded: concentration-dependent significant reduction; p-ITK/ITK ratio (densitometry) ([17]; all concentrations tested, normalized to GAPDH): significant reduction
O=C(NCC(F)(F)F)C1CN(c2cc(-c3ccc(Cl)cc3)n[nH]c2=O)C1 [Compound 38, 1-(6-(4-chlorophenyl)-3-oxo-2,3-dihydropyridazin-4-yl)-N-(2,2,2-trifluoroethyl)azetidine-3-carboxamide] | > 50 µM | 44.9 µM | 29.9 µM | > 50 µM | > 50 µM | > 50 µM | No significant cytotoxicity | > 50 µM | > 50 µM | > 50 µM | > 50 µM | 
O=C(NCC(F)(F)F)C1CN(c2cc(-c3ccc(F)cc3F)n[nH]c2=O)C1 [Compound 39, 1-(6-(2,4-difluorophenyl)-3-oxo-2,3-dihydropyridazin-4-yl)-N-(2,2,2-trifluoroethyl)azetidine-3-carboxamide] | > 50 µM | > 50 µM | 26.8 µM | > 50 µM | > 50 µM | > 50 µM | No significant cytotoxicity | > 50 µM | > 50 µM | > 50 µM | > 50 µM | 
O=C(c1ccc(F)cc1)C1CN(c2cc(-c3ccncc3)n[nH]c2=O)C1 [Compound 52, 4-(3-(4-fluorobenzoyl)azetidin-1-yl)-6-(pyridin-4-yl)pyridazin-3(2H)-one] | > 50 µM | 20.7 µM | > 50 µM | > 50 µM | > 50 µM | 13.2 µM |  | > 50 µM | > 50 µM | > 50 µM | > 50 µM | IC50 at 72 h ([16]; A549, HCT116, HCT116-p53 and U2OS ITK-null cancer cell lines): > 50 µM; IC50 at 72 h [16, 23]: > 50 µM
C=CC(=O)N1CCC[C@@H](n2nc(-c3ccc(Oc4ccccc4)cc3)c3c(N)ncnc32)C1 [ibrutinib, reference compound] |  |  |  |  |  |  |  |  |  |  |  | inhibition of ITK activity (assay validation) ([14]; ibrutinib 100 µM, vs. DMSO control): significant inhibition
